Laboratory results: ChEMBL document CHEMBL1141462, “Tetranorclerodanes and clerodane-type diterpene glycosides from Dicranopteris dichotoma” (J Nat Prod, 2007)

Legend:
[1] = Cytotoxicity against C8166 cells by MTT assay; assay type: cell-based; conditions: human
Outline: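 C8166 cells were used, with viability read by MTT. Cytotoxicity was expressed as CC50.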

[2] = tested on: Human immunodeficiency virus 1; assay: Antiviral activity against HIV1; assay type: functional, organism-based
Outline: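 HIV-1 activity was measured as inhibition of virus-induced cytopathic effect and reported as EC50.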

[3] = Selectivity index, CC50 against C8166 cell/ EC50 against HIV1; assay type: functional
Outline: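 The ratio is CC50 divided by EC50. CC50 comes from MTT cytotoxicity in C8166 cells, and EC50 from inhibition of HIV-1 cytopathic effect.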

| SMILES | CC50 [1] | EC50 [2] | Ratio CC50/EC50 [3] |
| --- | --- | --- | --- |
| C=C[C@@](C)(O)CC[C@@]1(C)[C@H](C)C[C@H](O)[C@@]2(C)C(C)=CCC[C@H]12 | 653 µM | 59.4 µM | >10.99 |
| C=C[C@](C)(O)CC[C@@]1(C)[C@H](C)C[C@H](O[C@@H]2O[C@@H](C)[C@H](O[C@@H]3O[C@H](CO)[C@@H](OC(C)=O)[C@H](O)[C@H]3O)[C@@H](O)[C@H]2O)[C@@]2(C)C(C)=CCC[C@H]12 | 305 µM | 145 µM | >2.09 |
| C=C[C@](C)(O)CC[C@@]1(C)[C@H](C)C[C@H](O[C@@H]2O[C@@H](C)[C@H](O[C@@H]3O[C@H](COC(C)=O)[C@@H](O)[C@H](O)[C@H]3O)[C@@H](O)[C@H]2O)[C@@]2(C)C(C)=CCC[C@H]12 | 121 µM | 110 µM | 1.1 |
| CC(=O)OC[C@H]1O[C@@H](O[C@@H]2[C@@H](O)[C@@H](O)[C@H](O[C@H]3C[C@@H](C)[C@](C)(CC/C(C)=C/CO)[C@H]4CCC=C(C)[C@]34C)O[C@H]2C)[C@H](O)[C@@H](O)[C@@H]1O | 136 µM | 76.3 µM | 1.78 |
| C[C@@H]1C[C@H](O)[C@@]2(C)C(CO)=CCC[C@@H]2[C@@]1(C)CC(=O)O | 709 µM | 302 µM | >2.34 |
| C[C@@H]1C[C@H](O)[C@@]2(C)C(C=O)=CCC[C@@H]2[C@@]1(C)CC(=O)O | 713 µM | 325 µM | >2.19 |
| CC1=CCC[C@@H]2[C@@](C)(CC/C(C)=C/CO)[C@H](C)C[C@H](O[C@@H]3O[C@@H](C)[C@H](O[C@@H]4O[C@H](CO)[C@@H](O)[C@H](O)[C@H]4O)[C@@H](O)[C@H]3O)[C@@]12C | 325 µM | 85.1 µM | >3.82 |
| CC1=CCC[C@@H]2[C@@](C)(CC(=O)O)[C@H](C)C[C@H](O)[C@@]12C [AYLTHONIC ACID] | 751 µM | 197 µM | >3.81 |
| Cc1cn([C@H]2C[C@H](N=[N+]=[N-])[C@@H](CO)O2)c(=O)[nH]c1=O [ZIDOVUDINE] | 5750 µM | 0.0147 µM | 390406.06 |
